pIC50: −log10 of the molar value. Active and inactive are the calls of the source. No cut-off for these calls is given here.
Legend:
Penicillium chrysogenum = test: Antifungal activity against Penicillium notatum FSU 2721 at 10 mg/ml after 24 to 72 hrs by agar diffusion method; type: functional, organism-based
Outline: (§1)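 Fungal plates: malt extract/yeast extract (HA) medium with 1.5% agar, seeded at 45 °C with spores or yeast cells to 10^5 cfu/ml. Compounds in methanol at 10 mg/ml were loaded onto 6 mm paper discs and dried before placement. Inhibition zone diameter (mm) and complete or incomplete inhibition were recorded after 24–72 h.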

[1] = system: Enterobacter cloacae subsp. dissolvens; test: Antibacterial activity against Enterobacter dissolvens ATCC 222 at 10 mg/ml after 24 to 72 hrs by agar diffusion method; type: functional, organism-based
Outline: (§2)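 Bacterial plates: nutrient broth (8 g/l) with 1.5% agar, seeded at 45 °C with spores or vegetative cells to 10^6 cfu/ml. Compounds were dissolved in methanol at 10 mg/ml and applied to 6 mm paper discs, which were dried and laid on the plates. Inhibition zone diameter (mm) and type (complete or incomplete) were scored after 24–72 h.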

[2] = system: Colletotrichum graminicola; test: Antifungal activity against Colletotrichum graminicola M2 at 10 mg/ml after 24 to 72 hrs by agar diffusion method; type: functional, organism-based; outline: as §1
Bacillus subtilis = test: Antibacterial activity against Bacillus subtilis ATTC 6633 at 10 mg/ml after 24 to 72 hrs by agar diffusion method; type: functional, organism-based; outline: as §2
Rhizomucor miehei = test: Antifungal activity against Mucor miehei FSU 769 at 10 mg/ml after 24 to 72 hrs by agar diffusion method; type: functional, organism-based; outline: as §1
Micrococcus luteus = test: Antibacterial activity against Micrococcus luteus ATCC 381 at 10 mg/ml after 24 to 72 hrs by agar diffusion method; type: functional, organism-based; outline: as §2
Eremothecium coryli = test: Antifungal activity against Nematospora coryli ATCC 10647 at 10 mg/ml after 24 to 72 hrs by agar diffusion method; type: functional, organism-based; outline: as §1
Botrytis cinerea = test: Antifungal activity against Botrytis cinerea FSU 883 at 10 mg/ml after 24 to 72 hrs by agar diffusion method; type: functional, organism-based; outline: as §1
Brevibacillus brevis = test: Antibacterial activity against Bacillus brevis ATTC 9999 at 10 mg/ml after 24 to 72 hrs by agar diffusion method; type: functional, organism-based; outline: as §2
NIH3T3 = test: Cytotoxicity against mouse NIH/3T3 cells after 96 hrs by sulforhodamine-B colorimetric assay; type: cell-based; settings: NIH3T3, 96 h
Outline: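 Exponentially growing mouse embryonic fibroblasts were seeded and treated 24 h later with serial dilutions for 96 h; DMSO or DMF stayed at or below 0.5%. Cells were fixed with 10% TCA at 4 °C, stained with 0.4% SRB for about 20 min, washed with 1% acetic acid, solubilised in Tris base, and read at 570 nm. Survival is relative to untreated controls. IC50 was obtained by linear interpolation across the 50% line; three independent experiments.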

| Structure (SMILES) | Activity (Penicillium chrysogenum) | Activity [1] | Activity [2] | Activity (Bacillus subtilis) | Activity (Rhizomucor miehei) | Activity (Micrococcus luteus) | Activity (Eremothecium coryli) | Activity (Botrytis cinerea) | Activity (Brevibacillus brevis) | pIC50 (NIH3T3) |
| --- | --- | --- | --- | --- | --- | --- | --- | --- | --- | --- |
| Oc1ccccc1/C=C/c1cc(F)c(F)c(F)c1 | Active | inactive | Active | Active | Active | Active | Active | Active | Active | < 4.52 |
| COc1cc(F)c(/C=C/c2cc(O)ccc2O)cc1O | – | inactive | – | Active | – | Active | – | – | Active | 4.68 |
| CN(C)[C@@H]1C(O)=C(C(N)=O)C(=O)[C@@]2(O)C(O)=C3C(=O)c4c(O)cccc4[C@@](C)(O)[C@H]3C[C@@H]12 | – | – | – | – | – | – | – | – | Active | – |
| COc1cc(/C=C/c2cccc(O)c2)cc(OC)c1 | – | inactive | – | Active | – | Active | – | – | Active | < 4.52 |
| Oc1cccc(/C=C/c2cc(O)ccc2O)c1 | – | inactive | – | Active | – | Active | – | – | Active | 4.98 |
| COc1ccc(/C=C/c2cccc(O)c2)c(OC)c1 | – | inactive | – | Active | – | Active | – | – | Active | 4.71 |
| COc1cc(/C=C/c2cccc(O)c2)cc(OC)c1F | – | inactive | – | Active | – | Active | – | – | Active | 4.93 |
| COc1ccc(OC)c(/C=C/c2ccc(O)cc2)c1 | – | inactive | – | – | – | – | – | inactive | Active | 5.13 |
| Oc1ccc(/C=C/c2cc(O)c(F)c(O)c2)cc1 | – | inactive | – | – | – | – | – | inactive | Active | < 4.52 |
| COc1cc(/C=C/c2ccc(OC)c(O)c2)cc(OC)c1 | – | – | – | – | – | – | – | – | – | 6.70 |
| Oc1cccc(/C=C/c2cc(F)c(F)c(F)c2)c1 | – | inactive | – | Active | Active | Active | – | – | Active | < 4.52 |
| Oc1ccc(O)c(/C=C/c2ccc(O)c(O)c2)c1 | – | inactive | – | – | – | – | – | – | – | < 4.52 |
| Oc1cccc(/C=C/c2cc(O)c(F)c(O)c2)c1 | – | inactive | – | Active | – | Active | – | – | Active | < 4.52 |
| COc1cc(/C=C/c2ccccc2O)cc(OC)c1F | – | inactive | – | Active | – | Active | – | – | Active | 4.83 |
| COc1ccc(/C=C/c2ccc(OC)c(O)c2)c(OC)c1 | – | – | – | – | – | – | – | – | – | 5.68 |
| Oc1ccc(/C=C/c2cc(F)c(F)c(F)c2)cc1 | – | inactive | – | – | – | – | Active | inactive | Active | 5.16 |
| COc1ccc(OC)c(/C=C/c2cccc(O)c2)c1 | – | inactive | – | Active | – | Active | – | – | Active | 4.59 |
| Oc1ccc(/C=C/c2cc(O)ccc2O)cc1 | – | inactive | – | – | – | – | – | inactive | Active | 5.02 |
| Oc1cccc(/C=C/c2cc(O)cc(O)c2)c1 | – | inactive | – | Active | – | Active | – | – | Active | < 4.52 |
| Oc1ccc(/C=C/c2cc(O)cc(O)c2)cc1 [RESVERATROL] | – | inactive | – | – | – | Active | – | inactive | inactive | < 4.52 |
| COc1ccc(/C=C/c2ccccc2O)c(OC)c1 | – | inactive | – | Active | – | Active | – | – | Active | < 4.52 |
| COc1cc(/C=C/c2ccc(O)cc2)cc(OC)c1 [PTEROSTILBENE] | – | inactive | – | – | – | – | – | inactive | Active | 4.91 |
| COc1ccc(/C=C/c2cc(O)ccc2O)cc1O | – | inactive | – | – | – | – | – | – | – | < 4.52 |
| COc1cc(/C=C/c2ccc(O)cc2)cc(OC)c1F | – | inactive | – | – | – | – | – | inactive | Active | 4.94 |
| COc1ccc(/C=C/c2ccc(O)cc2)c(OC)c1 | – | inactive | – | – | – | – | – | inactive | Active | 5.09 |
| Oc1ccc(O)c(/C=C/c2ccccc2O)c1 | – | inactive | – | Active | – | Active | – | – | Active | 4.91 |

Source: ChEMBL document CHEMBL1817619, “Synthesis and antimicrobial activity of (E) stilbene derivatives” (Bioorg Med Chem, 2011)
